CSN inh – CSN deneddylation inhibition. Purified CSN, SCF-Nedd8-OG deneddylation, fluorescence polarization. AID 651999. inhibition, % at 12.5 µM. Q92905. 0.38% of 360,000 active;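 active means pattern-corrected inhibition above about 35%, with an unprinted fluorescence ratio check between 0.5 and 1.5, limit read from the data, passing the limit was not always enough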;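 further: 0% = enzyme with substrate and 100% = substrate without enzyme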
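assay system = purified human Csn5 enzyme expressed in HEK293T cells | amount = 0.24 nM enzyme | buffer or medium = Tris/NaCl/DTT buffer, pH 7.5 | reagent = 10 nM SCFSkp2-Nedd8OG | compound = one concentration, 12.5 µM, 0.25% DMSO | times = 90 min reaction at room temperature | signal = FP | read-out basis = % inhibition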
Rtt109 HAT inh – C. albicans Rtt109 histone acetyltransferase inhibition; Q5AAJ8; purified Rtt109/Vps75, ThioGlo CoA-SH fluorescence, 4 h; inhibition, % at 34.9 µM; 0.16% of 330,000 active; AID 540336;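 active means inhibition of at least 50% in every replicate; inconclusive means best replicate reaches 50% inhibition but some replicates fall short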
Target sequence (Q5AAJ8 whole entry, looked up): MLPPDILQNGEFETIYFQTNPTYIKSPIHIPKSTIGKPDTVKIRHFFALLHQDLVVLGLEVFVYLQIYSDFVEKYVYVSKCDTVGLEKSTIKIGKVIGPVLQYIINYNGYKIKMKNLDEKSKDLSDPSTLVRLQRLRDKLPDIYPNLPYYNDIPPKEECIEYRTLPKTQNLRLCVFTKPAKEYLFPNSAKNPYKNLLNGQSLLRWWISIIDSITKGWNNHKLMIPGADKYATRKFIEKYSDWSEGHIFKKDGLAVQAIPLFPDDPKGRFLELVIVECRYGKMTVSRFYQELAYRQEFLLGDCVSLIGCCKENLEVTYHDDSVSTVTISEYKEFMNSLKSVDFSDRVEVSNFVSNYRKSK
HNF4A DNA FP – change in binding of human HNF4 alpha to DNA | P41235 | HNF4a-FITC DNA binding, fluorescence polarization, 1 h | activity change, % at 10 µM | 0.3% of 360,000 active; in the data active means activity change above about 30%, passing the limit was not always enough
TPT1 inhibitor – C. albicans TPT1 enzyme inhibition; recombinant caTPT1, FP RNA substrate dephosphorylation; inhibition, % at 5 µM; 0.81% of 300,000 active;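 active means inhibition above the mean of all tested compounds plus 3 SD, set per screening campaign, cut at about 24% in these data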;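 further: plate controls were DMSO alone for no effect and ferristatin control at 100 nM for full effect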
An asterisk follows results filed as active; ? = inconclusive; . = no result given. Sampled rows, rich in hits. Any-hit rate of the full collection: about 1.2%.

SMILES	CSN inh	Rtt109 HAT inh	HNF4A DNA FP	TPT1 inhibitor
O=C(OCC1CCC=CO1)C1CCC=CO1 (centres undefined)	2	-1	2	.
COCc1ccc(CN2CCC(n3nccc3NC(=O)C(OC)c3ccccc3)CC2)o1 (centres undefined)	-3	59*	4	-1
Cc1ccc(/C=C2\SC(=S)N(C(Cc3ccccc3)C(=O)O)C2=O)cc1 (centres undefined)	4	62*	-5	0
Cc1cn([C@H]2C[C@H](O)[C@@H](CNCc3ccccc3OCCCN3CCOCC3)O2)c(=O)[nH]c1=O	0	.	5	.
CSS(=O)(=O)c1cccc2cccnc12	-3	132*	-2	2
Cc1ccccc1Cn1c(=N)n(CC(=O)c2ccc([N+](=O)[O-])cc2)c2ccccc21	5	6	43*	-2
Cc1cccc(CN2C(=O)N/C(=C/c3cc(C)n(-c4cc(C)ccn4)c3C)C2=O)c1	10	4	3	0
O=C(Nc1ccc(NC(=O)c2ccc(Cl)cc2Cl)cc1)c1ccc2c(c1)OCO2	-2	-4	1	-2
O=C(C[C@H]1CC[C@H]2[C@@H](COC[C@@H](O)CN2Cc2cc(F)ccc2F)O1)NCc1ccc(Cl)cc1	-3	.	-2	.
C=CCN1C(=O)c2ccc(C(=O)N(C)CC(=O)Nc3ccccc3Br)cc2C1=O	1	-4	-4	-2
O=C(COc1ccc2c(-c3ccccc3)cc(=O)oc2c1)Nc1cccnc1	49*	-2	11	1
O=C(c1ccco1)N1CCN(C(=O)C2CCCN(S(=O)(=O)Cc3ccccc3)C2)CC1 (centres undefined)	0	-12	-2	-1
O=C(c1ccc2c(c1)OCO2)C1CCCN(Cc2ccc(OC(F)F)cc2)C1 (centres undefined)	-3	3	0	-4
Nn1c(SCC(=O)Nc2nccs2)nnc1-c1cccnc1	1	24	3	.
Cc1c(Br)c(=O)oc2c(Br)c(O)ccc12	-5	3	3	1
O=C(NCCN1CCCCC1)Nc1ccc([N+](=O)[O-])cc1	0	51*	0	1
O=S1(=O)C=C[C@H](COCc2ccccc2)N1	1	.	-2	.
Cc1ccc2nc(N(CCCN(C)C)C(=O)c3ccc4c(c3)CCCC4)sc2c1	4	63*	-1	-2
O=C(CSc1ccc2ccccc2n1)Nc1nsc(-c2ccc(Cl)cc2)n1	54*	2	9	0
Cc1ccc(N(C(=O)Nc2ccccc2)C2=NCC(C)S2)cc1 (centres undefined)	0	4	33*	-1
CC(=C\c1ccccc1)/C=C1/SC(=S)N(CCC(=O)Nc2ccccn2)C1=O	.	.	.	10
CCN(CC)c1ccc(/C=N/NC(=O)Cc2cccs2)cc1	5	3	2	-1
Cc1ccc(C(=O)OCC(=O)NC2CCCCCC2)c(C)c1	1	1	0	.
S=C1NC2(CCCCC2)Cc2ccccc21	1	51*	1	0
CCCCCCN1C=C/C(=C\C=C(C#N)C#N)c2ccccc21	8	9	23	5
SMILES	CSN inh	Rtt109 HAT inh	HNF4A DNA FP	TPT1 inhibitor
c1coc(-c2nnc3sc(Cc4cccs4)nn23)c1	35*	-1	-8	3
COc1ccc(-n2c(N)c(C(=O)NCC3CCCO3)c3nc4ccccc4nc32)c(OC)c1 (centres undefined)	2	-8	3	0
O=C(CCc1nnc(C2(c3ccc(Cl)cc3)CCC2)o1)NCCCn1cccn1	3	50*	4	-7
CCOc1ccc(C(=O)NCC(=O)NCC2CCCCC2)cc1OCC	-3	1	1	-1
CCN(CC)c1ccc(/C=C2\C(=O)N(c3nnc(C)c(=O)[nH]3)N=C2C)cc1	10	3	-5	43*
COc1ccccc1NC(=O)CSc1nc(=O)n(Cc2ccncc2)c2c1CCCC2	-4	-10	0	4
COc1ccc(S(=O)(=O)N2CCc3ccccc32)cc1C(=O)Nc1ccc(NC(C)=O)cc1	7	-4	1	.
CCOC(=O)c1sc2nc(C)nc(SCC(=O)N(C)C3CCS(=O)(=O)C3)c2c1C (centres undefined)	10	50*	6	8
CCOc1ccc(-c2nn(-c3ccccc3)cc2/C=C2\SC(N)=NC2=O)cc1C	-3	4	57*	-1
COc1cc2cc(CCOC(=O)c3ccco3)oc(=O)c2cc1OC	-1	2	-2	.
